These results are taken from ChEMBL document CHEMBL1155193, “Acyloxymethyl esterification of nodularin-R and microcystin-LA produces inactive protoxins that become reactivated and produce apoptosis inside intact cells” (J Med Chem, 2009).

Data set [1] in a line: Lipophilicity, logD at pI. The data set is classed as physicochemical. The conditions noted are these: octanol/water. In a few lines: (§1)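 In silico estimate under a standard ionic condition (0.1 M Cl⁻, 0.1 M Na⁺/K⁺) at pI and at pH 7.4. pKa was estimated in macro mode at 310 K.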
The test system of data set [2] is NIH3T3. Put plainly: Induction of apoptosis in Swiss mouse 3T3 cells assessed as appearance of apoptotic morphology at 100 uM injected directly into intact cells after 3 hrs by Hoechst 33342 staining-based fluorescence microscopy in presence of esterase. The data set is classed as cell-based. The conditions noted are these: nih3t3, 3 h.
Data set [3] relates to Hepatocyte. Put plainly: Cytotoxicity against Wistar rat hepatocytes harboring transporter Oatp1b2 assessed as appearance of polarized cell blebbing at 80 nM after 90 mins by differential interference contrast microscopy. The settings on record: 1.5 h, 0.08 µM. Format: ADME, cell-based.
The subject of data set [4] is Hepatocyte. The data set is described as follows: Cytotoxicity against Wistar rat hepatocytes harboring transporter Oatp1b2 assessed as appearance of polarized cell blebbing at 60 nM after 90 mins by differential interference contrast microscopy. The conditions noted are these: 1.5 h, 0.06 µM. Format: ADME, cell-based.
Data set [5] has as its system NIH3T3. Put plainly: Induction of apoptosis in Swiss mouse 3T3 cells up to 120 uM after 3 hrs by Hoechst 33342 staining-based fluorescence microscopy. The data set is classed as cell-based. The settings on record: nih3t3, 3 h. The procedure, abridged:
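Swiss 3T3 mouse fibroblasts kept in RPMI with 10% FCS at 37 °C, 5% CO₂. About 7000 cells per well were exposed to various toxin concentrations for 3 h in fresh serum-free medium. The incubation was stopped with buffered formaldehyde containing Hoechst 33342, and apoptosis was scored by fluorescence and DIC microscopy. Mean ± SEM of three experiments.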

Data set [6] in a line: Lipophilicity, logD at pH 7.4. Format: physicochemical. The conditions noted are these: buffer. The procedure, abridged:
as §1

Data set [7] can be described thus: Stability assessed as formation of nodularin-R by HPLC analysis in presence of pig liver esterase. The conditions noted are these: isolated protein. Format: ADME.
In data set [8] the target is Serine/threonine-protein phosphatase 2A catalytic subunit alpha isoform (Oryctolagus cuniculus) (UniProt P67777). The data set is described as follows: Displacement of [125]MC-YR from rabbit skeletal muscle protein phosphatase 2A after 1 hr. Format: tissue-based. The conditions noted are these: Muscle tissue.
Serine/threonine-protein phosphatase 2A catalytic subunit alpha isoform (Oryctolagus cuniculus), sequence (P67777 whole entry, canonical isoform): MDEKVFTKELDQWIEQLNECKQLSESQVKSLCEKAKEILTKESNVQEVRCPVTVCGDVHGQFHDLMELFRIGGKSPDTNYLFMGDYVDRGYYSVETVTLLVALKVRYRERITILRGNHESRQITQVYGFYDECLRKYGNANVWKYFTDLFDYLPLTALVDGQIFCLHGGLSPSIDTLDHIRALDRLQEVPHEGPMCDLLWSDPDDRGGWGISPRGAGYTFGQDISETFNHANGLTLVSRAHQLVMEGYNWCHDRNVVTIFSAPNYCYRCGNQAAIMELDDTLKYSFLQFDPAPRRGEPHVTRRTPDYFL
The test system of data set [9] is Hepatocyte. Put plainly: Cytotoxicity against Wistar rat hepatocytes harboring transporter Oatp1b2 assessed as appearance of polarized cell blebbing at 4 uM after 90 mins by differential interference contrast microscopy. Format: ADME, cell-based. The settings on record: 1.5 h.
The subject of data set [10] is Hepatocyte. Put plainly: Cytotoxicity against Wistar rat hepatocytes harboring transporter Oatp1b2 assessed as appearance of polarized cell blebbing at 0.2 uM after 90 mins by differential interference contrast microscopy. Format: ADME, cell-based. The settings on record: 1.5 h.

Each structure is given as a SMILES string. Activity calls are given as the source filed them. No cut-off for these calls is given here. Starred links: 1 amine or outer side, 2 acyl side, 3 side chain; linkers in the order of their positions; H or OH if unused. Positions of bridges follow the written chain, without caps; N, C: chain ends. Non-standard residues stand in square brackets, D forms with d. Residues, ends and D or L forms follow the SMILES beside them. Adda = CO[C@@H](Cc1ccccc1)[C@@H](C)/C=C(C)/C=C/[C@H](N[*:1])[C@H](C)C(=O)[*:2]; X1 = CC(C)C[C@H](N[*:1])C(=O)C[C@@H](C(=O)O)[C@H](C)C(=O)[*:2]; dAsp(3S-Me) = C[C@H](C(=O)[*:3])[C@@H](N[*:1])C(=O)[*:2]; d(γGlu) = O=C(O)[C@@H](CCC(=O)[*:2])N[*:1]; NMeDha = C=C(NC)C(=O)O

On to `C=C1C(=O)N[C@H](C)C(=O)N[C@@H](CC(C)C)C(=O)C[C@@H](C(=O)O)[C@H](C)C(=O)N[C@@H](C)C(=O)N[C@@H](/C=C/C(C)=C/[C@H](C)[C@H](Cc2ccccc2)OC)[C@H](C)C(=O)N[C@@H](C(=O)O)CCC(=O)N1C` [MICROCYSTIN-LA] ([NMeDha][dA][X1]A[Adda][dE]-OH; lactam N-6), for which the log distribution coefficient (logD) in [1] came out at 0.3.
For the compound `C/C=C1/C(=O)N[C@@H](C(=O)O)[C@H](C)C(=O)N[C@@H](CCCNC(=N)N)C(=O)N[C@@H](/C=C/C(C)=C/[C@H](C)[C@H](Cc2ccccc2)OC)[C@H](C)C(=O)N[C@@H](C(=O)O)CCC(=O)N1C` [NODULARIN], in [1], the pH-dependent lipophilicity (logD) is -3.1. The Activity entry with NIH3T3 [2] and in the data set on Hepatocyte [3] was “Toxic” throughout.
For `C/C=C1/NC(=O)CC[C@H](C(=O)OCOC(=O)CC)NC(=O)[C@@H](C)[C@H](/C=C/C(C)=C/[C@H](C)[C@H](Cc2ccccc2)OC)NC(=O)[C@H](CCCNC(=N)N)NC(=O)[C@@H](C)[C@H](C(=O)OCOC(=O)CC)NC1=O`, the values for the Activity result in the data set with Hepatocyte [4], with NIH3T3 [5] and in the data set on NIH3T3 [2] were “Toxic”, < 20% and “Toxic”, respectively. The logD is 1.6 in data set [1] and -0.7 in data set [6] (read-out: logD). In [7], the Stability result is “Unstable”.
Regarding `C/C=C1/NC(=O)CC[C@H](C(=O)OCOC(C)=O)NC(=O)[C@@H](C)[C@H](/C=C/C(C)=C/[C@H](C)[C@H](Cc2ccccc2)OC)NC(=O)[C@H](CCCNC(=N)N)NC(=O)[C@@H](C)[C@H](C(=O)OCOC(C)=O)NC1=O`, the Activity result is “Toxic” with Hepatocyte [4], < 20% in the data set with NIH3T3 [5] and “Toxic” with NIH3T3 [2]. Further, the logD is 0.4 in [1] and -2 in [6] (read-out: logD). The outcome in data set [8] was inactive. Moreover, in [7], the Stability result was “Unstable”.
Take `C/C=C1/NC(=O)CC[C@H](C(=O)O)NC(=O)[C@@H](C)[C@H](/C=C/C(C)=C/[C@H](C)[C@H](Cc2ccccc2)OC)NC(=O)[C@H](CCC/N=C2/N=C(c3ccccc3)C(O)N2)NC(=O)[C@@H](C)[C@H](C(=O)O)NC1=O` (some centres undefined): the Activity result is “Toxic” with Hepatocyte [9], < 20% in the data set with NIH3T3 [5] and “Toxic” in the data set with NIH3T3 [2]. In addition, the pH-dependent lipophilicity (logD) in data set [1] was -1.4; in data set [6], -4.8.
As to `C=C1C(=O)N[C@H](C)C(=O)N[C@@H](CC(C)C)C(=O)N[C@@H](C(=O)O)[C@H](C)C(=O)N[C@@H](CCCNC(=N)N)C(=O)N[C@@H](/C=C/C(C)=C/[C@H](C)[C@H](Cc2ccccc2)OC)[C@H](C)C(=O)N[C@@H](C(=O)O)CCC(=O)N1C` [MICROCYSTIN-LR] (R[Adda][d(γGlu)][NMeDha][dA]L[dAsp(3S-Me)]-OH; lactam N-7), the Activity entry in the data set on Hepatocyte [10] and with NIH3T3 [2] was “Toxic” each time.
